activation, potentiation and outcome data for 30 compounds are collected here from PubChem BioAssay.

Active and inactive are the calls of the source.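 The calls were made as follows, unless noted: active = mean duplicate potentiation above the buffer control mean plus 5 SD of buffer wells; inactive = the rest.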

Test [1] in a line: nonspecific flux increase, KCNQ1-free cells – parental CHO cells, counter-screen for KCNQ1 potentiator project (AID 493006;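 active = duplicate-averaged activation above buffer control mean plus 5 SD of those controls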). Conditions: parental CHO-K1 cells, FluxOR thallium flux, at 10 µM; stronger effect = higher value. The method in brief:
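Test system: parental CHO-K1 cells, FluxOR dye-loaded / Probe or stimulus: potassium plus thallium depolarizing stimulus, 5x stock 12.5 mM K2SO4, Tl2SO4 / Timing: overnight 37 °C plating, 90 min dye, 20 min dark compound / Measured by: kinetic thallium-flux fluorescence / Read-out: max-minus-min fluorescence over baseline, percent of buffer-to-R-L3 span / Benchmarks: buffer and R-L3 controls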
For orientation: The purpose of a counterscreen is to sort out artefacts and off-target activity.

Test [2] has as its target Potassium voltage-gated channel subfamily KQT member 1 (Homo sapiens) (UniProt P51787). As to the kind of experiment: enhancement of KCNQ1 channel thallium flux – FluxOR thallium flux, CHO cells, duplicates, confirmation (AID 493007;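 active = potentiation averaged over duplicate wells exceeding buffer-only control mean by more than 3 SD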;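 as to outcome: cells depolarized by a potassium plus thallium sulfate stimulus after compound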;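 as to potentiation: 0% = buffer-only wells and 100% = R-L3 activator control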). The settings on record: KCNQ1 cell line, FluxOR thallium flux fluorescence, at 10 µM; stronger effect = higher value, % of reference activator effect, buffer zero. The method in brief: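 Assay system: CHO cells carrying KCNQ1 | Controls: Buffer and R-L3 controls | Schedule: FluxOR dye loading 90 min, compound exposure 20 min, room temperature | Read-out: Baseline-normalized fluorescence change, percent of buffer-to-R-L3 range | Replicates: Each compound tested in duplicate | Technique: Kinetic thallium influx fluorescence with FluxOR dye, 10 s baseline, 110 s post-stimulus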

For test [3], the target named is Potassium voltage-gated channel subfamily KQT member 2 (Rattus norvegicus) (UniProt O88943). As to the kind of experiment: KCNQ2 thallium flux enhancement – KCNQ2-CHO-K1 cells, selectivity assay for KCNQ1 potentiator project (AID 493009).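 Also: assay conditions were tuned for KCNQ1 rather than KCNQ2 modulators; signal is max minus min fluorescence divided by baseline after thallium stimulus.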 The settings on record: FluxOR thallium flux fluorescence, at 10 µM; stronger effect = higher value, scaled: buffer 0, activator control 100.

For test [4], the target named is Potassium voltage-gated channel subfamily KQT member 1 (Homo sapiens) (UniProt P51787). The experiment in a line: KCNQ1 activators by electrophysiology – IonWorks patch clamp, KCNQ1-CHO cells, orthogonal assay for KCNQ1 potentiator project, confirmation (AID 493184;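 active = current rise at least 3 SD above the untreated control mean in each of two repeat wells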). The settings on record: automated patch clamp current, at 10 µM; stronger effect = higher value. The method in brief: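 Material: KCNQ1-expressing CHO cells; doses: 10 µM final, single point; probe or stimulus: voltage step from -90 mV holding to +40 mV, 2,000 ms; signal: automated voltage clamp, amphotericin B perforated patch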
(In general: The patch-clamp technique gives a direct electrical read-out from membranes.)

Sequence of Potassium voltage-gated channel subfamily KQT member 2 (Rattus norvegicus) (O88943 whole entry, looked up): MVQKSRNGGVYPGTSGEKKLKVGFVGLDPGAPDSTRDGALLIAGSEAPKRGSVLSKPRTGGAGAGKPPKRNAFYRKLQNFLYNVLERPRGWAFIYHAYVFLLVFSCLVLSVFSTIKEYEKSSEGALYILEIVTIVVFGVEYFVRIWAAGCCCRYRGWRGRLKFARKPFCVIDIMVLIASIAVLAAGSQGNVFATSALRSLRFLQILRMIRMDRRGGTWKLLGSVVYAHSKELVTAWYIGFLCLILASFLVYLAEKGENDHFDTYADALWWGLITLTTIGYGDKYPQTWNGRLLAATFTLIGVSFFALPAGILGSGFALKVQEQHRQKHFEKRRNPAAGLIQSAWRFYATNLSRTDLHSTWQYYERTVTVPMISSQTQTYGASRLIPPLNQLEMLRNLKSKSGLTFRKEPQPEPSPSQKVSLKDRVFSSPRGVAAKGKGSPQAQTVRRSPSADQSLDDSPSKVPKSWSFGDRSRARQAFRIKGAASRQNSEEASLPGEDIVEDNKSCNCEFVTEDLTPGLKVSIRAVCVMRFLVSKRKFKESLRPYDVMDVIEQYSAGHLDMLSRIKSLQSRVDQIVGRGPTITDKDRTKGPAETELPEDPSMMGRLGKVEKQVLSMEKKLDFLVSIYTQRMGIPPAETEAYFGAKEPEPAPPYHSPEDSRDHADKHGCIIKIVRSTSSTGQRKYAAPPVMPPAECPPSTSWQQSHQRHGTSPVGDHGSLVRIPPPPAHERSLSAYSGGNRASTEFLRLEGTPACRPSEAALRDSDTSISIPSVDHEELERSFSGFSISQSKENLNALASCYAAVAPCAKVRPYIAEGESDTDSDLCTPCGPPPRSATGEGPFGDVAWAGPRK
Sequence of Potassium voltage-gated channel subfamily KQT member 1 (Homo sapiens) (P51787 whole entry, looked up): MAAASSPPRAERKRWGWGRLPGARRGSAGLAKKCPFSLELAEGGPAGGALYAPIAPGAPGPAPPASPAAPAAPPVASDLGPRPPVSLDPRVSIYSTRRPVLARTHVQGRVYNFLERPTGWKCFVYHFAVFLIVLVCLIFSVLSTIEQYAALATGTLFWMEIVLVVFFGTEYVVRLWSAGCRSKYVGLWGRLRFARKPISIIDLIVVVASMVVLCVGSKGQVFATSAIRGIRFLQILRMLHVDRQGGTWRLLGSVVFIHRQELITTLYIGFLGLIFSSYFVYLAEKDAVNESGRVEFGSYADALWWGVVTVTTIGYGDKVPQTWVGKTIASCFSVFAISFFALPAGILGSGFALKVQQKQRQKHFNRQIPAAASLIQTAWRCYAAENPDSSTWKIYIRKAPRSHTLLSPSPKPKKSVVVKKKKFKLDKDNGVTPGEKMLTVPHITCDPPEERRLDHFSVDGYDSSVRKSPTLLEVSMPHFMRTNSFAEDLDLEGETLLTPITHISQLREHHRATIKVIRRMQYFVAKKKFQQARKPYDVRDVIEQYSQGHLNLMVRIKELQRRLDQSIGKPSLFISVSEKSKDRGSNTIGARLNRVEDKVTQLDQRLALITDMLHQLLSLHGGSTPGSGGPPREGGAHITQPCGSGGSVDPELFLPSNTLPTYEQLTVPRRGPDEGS

As for `COc1ccc(-n2cc(CNC3CCN(C)CC3)c(-c3cccc(F)c3)n2)cc1`, the activation in test [1] was 142% (active). In test [2], the potentiation was 31% (active). The outcome in test [3] and in test [4] was inactive.

Consider `S=c1[nH]c(-c2ccc(Cl)cc2)cs1`, for which the activation in test [1] was 634% (active). The potentiation was 206% (active) in test [2] and 525% (active) in test [3]. In test [4], the outcome was inactive.

On to `FC(F)(F)c1cnc2c(c1)[nH]c(=S)n2-c1ccc(Cl)cc1`, for which the activation in test [1] is 142% (active). In addition, the potentiation in test [2] is 27% (active); in test [3], 178% (active). In test [4], the outcome was inactive.

In the case of `CCCCOc1ccc(C(=O)Oc2ccc(C)nc2)cc1`, the outcome in test [1], in test [2], in test [3] and in test [4] was inactive.

As for `Cc1ccc(S(=O)(=O)N2CCCC(C(=O)Nc3ccc(C(=O)O)cc3)C2)cc1Cl` (stereo not given), the outcome in test [1], in test [2], in test [3] and in test [4] was inactive.

Consider `Cc1cc(C)cc(OCC(O)Cn2nc(C)cc2C)c1` (stereo not given), for which the result in test [1], in test [2], in test [3] and in test [4] was inactive.

Take `CCN(CC(=O)Nc1ccc(OC)cc1)C(=O)CSCC(=O)Nc1ccc(C)cc1`: the result in test [1], in test [2], in test [3] and in test [4] was inactive.

As to `Cc1cc(C(=O)N/N=C/C=C/c2ccc3c(c2)OCO3)n[nH]1`, the result in test [1], in test [2], in test [3] and in test [4] was inactive.

As to `COc1ccc(NC2=NC3(CCCCC3)N=C(N)N2)cc1`, the outcome in test [1], in test [2], in test [3] and in test [4] was inactive.

For the compound `CN(C)/C=N/S(=O)(=O)c1cccn1-c1ncc(C(F)(F)F)cc1Cl`, the result in test [1], in test [2], in test [3] and in test [4] was inactive.

For the compound `O=C(CNC(=O)C(c1ccccc1)c1ccccc1)N/N=C/c1ccc(O)cc1O`, the outcome in test [1], in test [2], in test [3] and in test [4] was inactive.

With `CCOC(=O)Cc1csc(NC(=S)NC(=O)C(C)(C)C)n1`, in test [1], the activation was 136% (active). Also, the result in test [2], in test [3] and in test [4] was inactive.

Turning to `C(=N\NC(=Nc1ccccc1)c1ccccn1)/c1ccccn1`, the outcome in test [1], in test [2], in test [3] and in test [4] was inactive.

As for `O=C(OCc1cccc([N+](=O)[O-])c1)c1ccncc1`, the outcome in test [1], in test [2], in test [3] and in test [4] was inactive.

As to `COC(=O)c1c(NC(=S)Nc2ccc(F)cc2[N+](=O)[O-])sc2c1CCCCC2`, the activation in test [1] was 160% (active). Also, the results for the potentiation in test [2] and in test [3] were 32.5% (active) and 180% (active), respectively. Also, the outcome in test [4] was inactive.

Take `S=c1[nH]nc(-c2cccs2)n1/N=C/c1c(Cl)cccc1Cl`: the outcome in test [1] and in test [4] was inactive. Besides, the figures for the potentiation in test [2] and in test [3] were 30% (active) and 196% (active), respectively.

`Cc1cc(C(=O)OCC(=O)NCc2ccco2)c(C)n1-c1ccc(F)cc1`: the activation in test [1] was 283% (active). Also, the figures for the potentiation in test [2] and in test [3] were 116% (active) and 323% (active), respectively. For the same compound, in test [4], the outcome was inactive.

For the compound `O=C(c1ccccc1[N+](=O)[O-])N1CCN(c2ccc(N3CCOCC3)nn2)CC1`, the outcome in test [1], in test [2], in test [3] and in test [4] was inactive.

As for `C/C(=N\NC(=O)c1cccc(Br)c1)c1ccccn1`, the outcome in test [1], in test [2], in test [3] and in test [4] was inactive.

As to `CC1CCN(c2ncnc3ccccc23)CC1`, the outcome in test [1], in test [2], in test [3] and in test [4] was inactive.

For `COc1ccc(CCN(C)CC(O)COc2c(C)ccc(C)c2C)cc1OC` (stereo not given), the result in test [1], in test [2], in test [3] and in test [4] was inactive.

For `O=C1CC(c2ccccc2)CC(O)=C1C=Nc1ccc(O)cc1` (stereo not given), the result in test [1], in test [2], in test [3] and in test [4] was inactive.

Consider `CCOc1ccc(NC(=O)Cn2nnc(-c3ccccc3NC(=O)c3cccs3)n2)cc1`, for which the outcome in test [1], in test [2], in test [3] and in test [4] was inactive.

`COc1cccc(N=Nc2ccc(O)c3ncccc23)c1`: the activation in test [1] was 166% (active). Besides, the potentiation in test [2] was 44% (active); in test [3], 170% (active). Further, in test [4], the outcome was inactive.

Turning to `Cc1ccccc1N(CC(=O)N/N=C/c1cc(C)n(-c2ccccc2C)c1C)S(C)(=O)=O`, the outcome in test [1], in test [2], in test [3] and in test [4] was inactive.

As for `CCCCCC/C(C)=C1/SC(=S)NC1=O`, the activation in test [1] was 752% (active). The potentiation in test [2] was 264% (active); in test [3], 612% (active). Also, the result in test [4] was inactive.

`CCOc1ccc2nc(N3C(=O)/C(=C/c4ccc(Cl)cc4)NC3=S)sc2c1`: in test [1], the activation is 283% (active). The potentiation was 143% (active) in test [2] and 416% (active) in test [3]. Also, the outcome in test [4] was inactive.

Turning to `O=C(NC(=S)Nc1ccccc1)c1cc(-c2ccccc2)nc2ccccc12`, the activation in test [1] was 158% (active). The potentiation was 75% (active) in test [2] and 194% (active) in test [3]. In test [4], the outcome was inactive.

With `N#Cc1ccccc1NS(=O)(=O)c1cc2c3c(c1)CCC(=O)N3CCC2`, the outcome in test [1], in test [2], in test [3] and in test [4] was inactive.

For `S=c1[nH]nc(-c2ccco2)n1/N=C/c1ccc(Cl)cc1Cl`, the activation in test [1] is 174% (active). The potentiation in test [2] is 48% (active); in test [3] it was 173% (active). Further, the outcome in test [4] was inactive.
